Experimental data reported in ChEMBL document CHEMBL1125626, “Synthesis and structure-activity relationship of new cephalosporins with amino heterocycles at C-7. Dependence of the antibacterial spectrum and beta-lactamase stability on the pKa of the C-7 heterocycle” (1991).
In brackets after ≈: the same amount, converted by molar mass.

Legend:
Escherichia coli [1] = assay: Minimum inhibitory concentration against Escherichia coli DC2 (inoculum, 10e4 cfu per spot); type: functional
Outline: (§1)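 MIC in µg/mL, determined in Jewell and Permain growth medium with spot inoculation at 10^4 cfu per spot. P99 is described as a constitutive type I lactamase producer.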

Escherichia coli [2] = assay: Minimum inhibitory concentration against Escherichia coli DCO (inoculum, 10e4 cfu per spot); type: functional; outline: as §1
Escherichia coli [3] = assay: Minimum inhibitory concentration against Escherichia coli A8 (inoculum, 10e5 cfu per spot); type: functional
Outline: (§2)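 MIC in µg/mL, determined in Jewell and Permain growth medium with spot inoculation at 10^5 cfu per spot.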

Enterobacter cloacae [4] = assay: Minimum inhibitory concentration against Enterobacter cloacae A13 (inoculum, 10e5 cfu per spot); type: functional; outline: as §2
Enterobacter cloacae [5] = assay: Minimum inhibitory concentration against Enterobacter cloacae P99 (inoculum, 10e4 cfu per spot); type: functional; outline: as §1
Klebsiella aerogenes [6] = assay: Minimum inhibitory concentration against Klebsiella aerogenes X5L (inoculum, 10e4 cfu per spot); type: functional; outline: as §1
Klebsiella aerogenes [7] = assay: Minimum inhibitory concentration against Klebsiella aerogenes X6 (inoculum, 10e4 cfu per spot); type: functional; outline: as §1
Klebsiella pneumoniae = assay: Minimum inhibitory concentration against Klebsiella pneumoniae A24 (inoculum, 10e5 cfu per spot); type: functional; outline: as §2
Proteus mirabilis = assay: Minimum inhibitory concentration against Proteus mirabilis A18 (inoculum, 10e5 cfu per spot); type: functional; outline: as §2
Pseudomonas aeruginosa = assay: Minimum inhibitory concentration against Pseudomonas aeruginosa A21 (inoculum, 10e5 cfu per spot); type: functional; outline: as §2
Staphylococcus aureus [8] = assay: Minimum inhibitory concentration against Staphylococcus aureus A4 (inoculum, 10e5 cfu per spot); type: functional; outline: as §2
Staphylococcus aureus [9] = assay: Minimum inhibitory concentration against Staphylococcus aureus A6 (inoculum, 10e5 cfu per spot); type: functional; outline: as §2
Streptococcus pyogenes = assay: Minimum inhibitory concentration against Streptococcus pyogenes (inoculum, 10e5 cfu per spot) A1; type: functional; outline: as §2
Serratia marcescens = assay: Minimum inhibitory concentration against Serratia marcescens A16 (inoculum, 10e5 cfu per spot); type: functional; outline: as §2
Enterobacter cloacae [10] = assay: Minimum inhibitory concentration against Enterobacter cloacae P99 (inoculum, 10e4 cfu per spot)(type I lactamase producer); type: functional; outline: as §1
Escherichia coli [11] = assay: Minimum inhibitory concentration against Escherichia coli X4 (inoculum, 10e4 cfu per spot)
Escherichia coli [12] = assay: Minimum inhibitory concentration against Escherichia coli TEM X3 (inoculum, 10e4 cfu per spot)(TEM I type lactamase producer)
Proteus vulgaris = assay: Minimum inhibitory concentration against Proteus vulgaris Pv9 (inoculum, 10e5 cfu per spot)

SMILES	MIC (Escherichia coli [1]) [µg/mL]	MIC (Escherichia coli [2]) [µg/mL]	MIC (Escherichia coli [3]) [µg/mL]	MIC (Enterobacter cloacae [4]) [µg/mL]	MIC (Enterobacter cloacae [5]) [µg/mL]	MIC (Klebsiella aerogenes [6]) [µg/mL]	MIC (Klebsiella aerogenes [7]) [µg/mL]	MIC (Klebsiella pneumoniae) [µg/mL]	MIC (Proteus mirabilis) [µg/mL]	MIC (Pseudomonas aeruginosa) [µg/mL]	MIC (Staphylococcus aureus [8]) [µg/mL]	MIC (Staphylococcus aureus [9]) [µg/mL]	MIC (Streptococcus pyogenes) [µg/mL]	MIC (Serratia marcescens) [µg/mL]	MIC (Enterobacter cloacae [10]) [µg/mL]	MIC (Escherichia coli [11]) [µg/mL]	MIC (Escherichia coli [12]) [µg/mL]	MIC (Proteus vulgaris) [µg/mL]
CC1=C(C(=O)OC(c2ccccc2)c2ccccc2)N2C(=O)[C@@H](NC3=NCCN3C)C2SC1 (some centres not stated)	32 (≈ 69.2 µM)	128 (≈ 277 µM)	40 (≈ 86.5 µM)	> 200	64 (≈ 138 µM)	> 200	128 (≈ 277 µM)	40 (≈ 86.5 µM)	> 200	> 200	> 200	> 200	> 200	> 200	128 (≈ 277 µM)	128 (≈ 277 µM)	128 (≈ 277 µM)	–
CC1=C(C(=O)OC(c2ccccc2)c2ccccc2)N2C(=O)[C@@H](NC3=NCC(C)N3)C2SC1 (some centres not stated)	4 (≈ 8.65 µM)	8 (≈ 17.3 µM)	128 (≈ 277 µM)	> 256	2 (≈ 4.32 µM)	40 (≈ 86.5 µM)	8 (≈ 17.3 µM)	> 256	> 256	> 256	> 256	> 256	> 256	> 256	2 (≈ 4.32 µM)	2 (≈ 4.32 µM)	2 (≈ 4.32 µM)	–
CC(=O)OCC1=C(C(=O)OC(c2ccccc2)c2ccccc2)N2C(=O)[C@@H](Nc3nc4cc(CO)ccc4[nH]3)C2SC1 (some centres not stated)	0.06 (≈ 0.103 µM)	0.5 (≈ 0.855 µM)	0.5 (≈ 0.855 µM)	> 256	0.5 (≈ 0.855 µM)	128 (≈ 219 µM)	1 (≈ 1.71 µM)	1 (≈ 1.71 µM)	8 (≈ 13.7 µM)	> 256	64 (≈ 109 µM)	8 (≈ 13.7 µM)	1 (≈ 1.71 µM)	> 256	> 256	0.5 (≈ 0.855 µM)	4 (≈ 6.84 µM)	128 (≈ 219 µM)
CC(=O)OCC1=C(C(=O)OC(c2ccccc2)c2ccccc2)N2C(=O)[C@@H](Nc3nc4cscc4[nH]3)C2SC1 (some centres not stated)	0.06 (≈ 0.107 µM)	1 (≈ 1.78 µM)	8 (≈ 14.3 µM)	> 256	1 (≈ 1.78 µM)	128 (≈ 228 µM)	2 (≈ 3.57 µM)	16 (≈ 28.5 µM)	32 (≈ 57.1 µM)	> 256	32 (≈ 57.1 µM)	4 (≈ 7.13 µM)	2 (≈ 3.57 µM)	> 256	> 256	0.5 (≈ 0.892 µM)	4 (≈ 7.13 µM)	–
CC(=O)OCC1=C(C(=O)OC(c2ccccc2)c2ccccc2)N2C(=O)[C@@H](Nc3nc4c(C)cccc4[nH]3)C2SC1 (some centres not stated)	0.25 (≈ 0.44 µM)	8 (≈ 14.1 µM)	16 (≈ 28.1 µM)	≥ 128	32 (≈ 56.3 µM)	≥ 128	16 (≈ 28.1 µM)	8 (≈ 14.1 µM)	8 (≈ 14.1 µM)	≥ 128	8 (≈ 14.1 µM)	4 (≈ 7.03 µM)	8 (≈ 14.1 µM)	≥ 128	≥ 128	8 (≈ 14.1 µM)	32 (≈ 56.3 µM)	≥ 128
CC(=O)OCC1=C(C(=O)OC(c2ccccc2)c2ccccc2)N2C(=O)[C@@H](Nc3nc4c(N)cccc4[nH]3)C2SC1 (some centres not stated)	1 (≈ 1.76 µM)	4 (≈ 7.02 µM)	40 (≈ 70.2 µM)	> 200	4 (≈ 7.02 µM)	> 200	8 (≈ 14 µM)	> 200	200 (≈ 351 µM)	> 200	> 200	40 (≈ 70.2 µM)	40 (≈ 70.2 µM)	> 200	> 200	8 (≈ 14 µM)	128 (≈ 225 µM)	–
Cn1nnnc1SCC1=C(C(=O)OC(C)(C)C)N2C(=O)[C@@H](NC3=NCCN3)C2SC1 (some centres not stated)	–	8 (≈ 17.7 µM)	2 (≈ 4.42 µM)	–	1 (≈ 2.21 µM)	2 (≈ 4.42 µM)	1 (≈ 2.21 µM)	2 (≈ 4.42 µM)	> 256	> 256	> 256	> 256	128 (≈ 283 µM)	32 (≈ 70.7 µM)	8 (≈ 17.7 µM)	1 (≈ 2.21 µM)	1 (≈ 2.21 µM)	–
CC(=O)OCC1=C(C(=O)OC(C)(C)C)N2C(=O)[C@@H](Nc3nc4cc([N+](=O)[O-])ccc4[nH]3)C2SC1 (some centres not stated)	8 (≈ 16.3 µM)	128 (≈ 261 µM)	40 (≈ 81.7 µM)	40 (≈ 81.7 µM)	64 (≈ 131 µM)	> 200	> 200	40 (≈ 81.7 µM)	40 (≈ 81.7 µM)	> 200	200 (≈ 409 µM)	1 (≈ 2.04 µM)	1 (≈ 2.04 µM)	> 200	> 200	> 200	> 200	–
CO[C@@]1(NC2=NCCN2)C(=O)N2C(C(=O)OC(c3ccccc3)c3ccccc3)=C(C)CSC21 (some centres not stated)	> 256	> 256	> 256	> 256	> 256	> 256	> 256	> 256	> 256	> 256	> 256	> 256	> 256	> 256	> 256	> 256	> 256	–
CC(=O)OCC1=C(C(=O)OC(C)(C)C)N2C(=O)[C@@H](Nc3nc4ccccc4n3C)C2SC1 (some centres not stated)	0.25 (≈ 0.545 µM)	64 (≈ 140 µM)	128 (≈ 279 µM)	> 256	64 (≈ 140 µM)	256 (≈ 558 µM)	256 (≈ 558 µM)	–	32 (≈ 69.8 µM)	> 256	> 256	32 (≈ 69.8 µM)	32 (≈ 69.8 µM)	> 256	> 256	32 (≈ 69.8 µM)	64 (≈ 140 µM)	–
CC1=C(C(=O)OC(c2ccccc2)c2ccccc2)N2C(=O)[C@@H](NC3=NC(c4ccccc4)CN3)C2SC1 (some centres not stated)	0.5 (≈ 0.953 µM)	1 (≈ 1.91 µM)	2 (≈ 3.81 µM)	2 (≈ 3.81 µM)	1 (≈ 1.91 µM)	8 (≈ 15.2 µM)	2 (≈ 3.81 µM)	4 (≈ 7.62 µM)	> 256	> 256	> 256	> 256	256 (≈ 488 µM)	–	2 (≈ 3.81 µM)	1 (≈ 1.91 µM)	1 (≈ 1.91 µM)	> 256
CC(=O)OCC1=C(C(=O)OC(c2ccccc2)c2ccccc2)N2C(=O)[C@@H](Nc3nc4cc(O)ccc4[nH]3)C2SC1 (some centres not stated)	0.016 (≈ 0.028 µM)	0.12 (≈ 0.21 µM)	0.12 (≈ 0.21 µM)	128 (≈ 224 µM)	0.12 (≈ 0.21 µM)	64 (≈ 112 µM)	0.5 (≈ 0.876 µM)	2 (≈ 3.5 µM)	0.5 (≈ 0.876 µM)	> 256	16 (≈ 28 µM)	4 (≈ 7.01 µM)	–	256 (≈ 449 µM)	128 (≈ 224 µM)	0.12 (≈ 0.21 µM)	1 (≈ 1.75 µM)	32 (≈ 56.1 µM)
CC1=C(C(=O)OC(C)(C)C)N2C(=O)[C@@H](Nc3nc4ccccc4n3CC(=O)OC(C)(C)C)C2SC1 (some centres not stated)	> 256	> 256	> 256	> 256	> 256	> 256	> 256	–	> 256	> 256	> 256	> 256	> 256	> 256	> 256	> 256	> 256	–
CO[C@@]1(Nc2nc3ccccc3[nH]2)C(=O)N2C(C(=O)OC(c3ccccc3)c3ccccc3)=C(COC(C)=O)CSC21 (some centres not stated)	> 256	> 256	> 256	> 256	> 256	> 256	> 256	> 256	> 256	> 256	> 256	> 256	> 256	> 256	> 256	> 256	> 256	–
CC1=C(C(=O)OC(c2ccccc2)c2ccccc2)N2C(=O)[C@@H](NC3=NC(c4ccc(C#N)cc4)CN3)C2SC1 (some centres not stated)	2 (≈ 3.64 µM)	2 (≈ 3.64 µM)	4 (≈ 7.28 µM)	> 256	4 (≈ 7.28 µM)	8 (≈ 14.6 µM)	8 (≈ 14.6 µM)	16 (≈ 29.1 µM)	> 256	> 256	> 256	> 256	64 (≈ 116 µM)	16 (≈ 29.1 µM)	8 (≈ 14.6 µM)	4 (≈ 7.28 µM)	4 (≈ 7.28 µM)	–
CC1=C(C(=O)OC(c2ccccc2)c2ccccc2)N2C(=O)[C@@H](NC3=NC(C(N)=O)CN3)C2SC1 (some centres not stated)	2 (≈ 4.07 µM)	8 (≈ 16.3 µM)	32 (≈ 65.1 µM)	> 256	4 (≈ 8.14 µM)	16 (≈ 32.5 µM)	16 (≈ 32.5 µM)	16 (≈ 32.5 µM)	> 256	> 256	> 256	> 256	> 256	> 256	8 (≈ 16.3 µM)	8 (≈ 16.3 µM)	8 (≈ 16.3 µM)	–
CC(=O)OCC1=C(C(=O)OC(c2ccccc2)c2ccccc2)N2C(=O)[C@@H](Nc3nc4cc(C(=O)O)ccc4[nH]3)C2SC1 (some centres not stated)	0.25 (≈ 0.418 µM)	8 (≈ 13.4 µM)	16 (≈ 26.7 µM)	> 256	4 (≈ 6.68 µM)	> 256	16 (≈ 26.7 µM)	32 (≈ 53.5 µM)	32 (≈ 53.5 µM)	> 256	256 (≈ 428 µM)	32 (≈ 53.5 µM)	8 (≈ 13.4 µM)	> 256	> 256	8 (≈ 13.4 µM)	16 (≈ 26.7 µM)	–
